For two compounds, MIC results are on record in ChEMBL document CHEMBL1121766, “Chemical modification of aminoglycosides. 3. Synthesis of 2"-deoxykanamycins from neamine” (1981).

Experiment [1] is described as follows: Compound was tested in vitro for antibacterial activity against Salmonella schottmuelleri UC 126. In kind it is functional. The gist of the method:
(§1)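 MIC by microplate broth dilution: serial twofold dilutions of antibiotic in brain-heart infusion broth, each well inoculated with standardized cell suspension to ~10^5 viable cells per mL of drug-supplemented medium. Incubated 37 °C for 20 h; MIC read as lowest concentration inhibiting visible growth.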

A further experiment deals with Proteus mirabilis. As to the kind of experiment: Compound was tested in vitro for antibacterial activity against Proteus mirabilis UC 6671. In kind it is functional. In a few lines:
as §1

For a further experiment, the system named is Staphylococcus aureus. Briefly: Compound was tested in vitro for antibacterial activity against Staphylococcus aureus UC76. In kind it is functional. The gist of the method:
as §1

The test system of the next experiment is Streptococcus pyogenes. As to the kind of experiment: Compound was tested in vitro for antibacterial activity against Streptococcus pyogenes UC 152. In kind it is functional. The gist of the method: as §1
The subject of a further experiment is Escherichia coli. As to the kind of experiment: Compound was tested in vitro for antibacterial activity against Escherichia coli UC 45. In kind it is functional. The gist of the method:
as §1

A further experiment relates to Enterococcus faecalis. As to the kind of experiment: Compound was tested in vitro for antibacterial activity against Streptococcus faecalis UC 694. In kind it is functional. In a few lines:
as §1

The test system of another experiment is Streptococcus pneumoniae. As to the kind of experiment: Compound was tested in vitro for antibacterial activity against Streptococcus pneumoniae UC 41. The experiment is classed as functional. The gist of the method:
as §1

In a further experiment the test system is Klebsiella pneumoniae. As to the kind of experiment: Compound was tested in vitro for antibacterial activity against Klebsiella pneumoniae UC 58. The experiment is classed as functional. The gist of the method:
as §1

The test system of a further experiment is Serratia marcescens. As to the kind of experiment: Compound was tested in vitro for antibacterial activity against Serratia marcescens UC 131. The experiment is classed as functional. In a few lines: as §1
In experiment [2] the test system is Pseudomonas aeruginosa. Briefly: Compound was tested in vitro for antibacterial activity against Pseudomonas aeruginosa UC 3683. In kind it is functional. In a few lines: as §1
The subject of experiment [3] is Pseudomonas aeruginosa. Briefly: Compound was tested in vitro for antibacterial activity against Pseudomonas aeruginosa UC 3680. The experiment is classed as functional. In a few lines:
as §1

The test system of experiment [4] is Pseudomonas aeruginosa. Briefly: Compound was tested in vitro for antibacterial activity against Pseudomonas aeruginosa UC 95. The experiment is classed as functional. The gist of the method: as §1
Experiment [5] concerns Pseudomonas aeruginosa. As to the kind of experiment: Compound was tested in vitro for antibacterial activity against Pseudomonas aeruginosa UC 3682. In kind it is functional. In a few lines:
as §1

A further experiment deals with Proteus vulgaris. As to the kind of experiment: Compound was tested in vitro for antibacterial activity against Proteus vulgaris UC 93. In kind it is functional. In a few lines:
as §1

For experiment [6], the system named is Pseudomonas aeruginosa. As to the kind of experiment: Compound was tested in vitro for antibacterial activity against Pseudomonas aeruginosa UC 3681. In kind it is functional. The gist of the method:
as §1

Experiment [7] concerns Pseudomonas aeruginosa. Briefly: Compound was tested in vitro for antibacterial activity against Pseudomonas aeruginosa UC 6436. The experiment is classed as functional. In a few lines: as §1
Experiment [8] relates to Pseudomonas aeruginosa. Briefly: Compound was tested in vitro for antibacterial activity against Pseudomonas aeruginosa UC 3679. In kind it is functional. In a few lines: as §1
The next experiment relates to Salmonella typhi. Briefly: Compound was tested in vitro for antibacterial activity against Salmonella typhi UC 215. The experiment is classed as functional, Salmonella enterica subsp. enterica serovar Typhi. The conditions noted are these: Salmonella enterica. The gist of the method:
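Microplate broth dilution: serial twofold antibiotic dilutions in brain-heart infusion broth, inoculated with a standardized cell suspension to a final ~10^5 viable cells per mL. Incubated 37 °C for 20 h. MIC read as the lowest concentration that inhibited visible growth.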

In brackets after ≈: the same amount, converted by molar mass.

As a reminder, the MIC is the smallest concentration in the dilution series that meets the test's criterion for growth inhibition. For the compound `NCC1OC(OC2C(N)CC(N)C(OC3CC(N)C(O)C(CO)O3)C2O)C(N)C(O)C1O` (stereo not drawn), the MIC came to 15.6 µg/mL (≈ 33.4 µM) in [1]; 62.5 µg/mL (≈ 134 µM) against Proteus mirabilis; 3.9 µg/mL (≈ 8.34 µM) in the experiment with Staphylococcus aureus; 15.6 µg/mL (≈ 33.4 µM) in the experiment with Streptococcus pyogenes; 31.2 µg/mL (≈ 66.7 µM) with Escherichia coli; 1000 µg/mL (≈ 2140 µM) against Enterococcus faecalis. The values for the MIC with Streptococcus pneumoniae, in the experiment on Klebsiella pneumoniae and in the experiment with Serratia marcescens were 500 µg/mL (≈ 1070 µM), 3.9 µg/mL (≈ 8.34 µM) and 31.2 µg/mL (≈ 66.7 µM), respectively.
Take `NCC1CCC(N)C(OC2C(N)CC(N)C(OC3CC(N)C(O)C(CO)O3)C2O)O1` (stereo not drawn): the MIC in experiment [1] was 15.6 µg/mL (≈ 35.8 µM); in the experiment on Proteus mirabilis, 62.5 µg/mL (≈ 144 µM); against Staphylococcus aureus it was below 1 µg/mL; against Streptococcus pyogenes, 7.8 µg/mL (≈ 17.9 µM); in the experiment on Pseudomonas aeruginosa [2], 7.8 µg/mL (≈ 17.9 µM); in the experiment with Pseudomonas aeruginosa [3] it was 7.8 µg/mL (≈ 17.9 µM). The MIC came to 62.5 µg/mL (≈ 144 µM) against Escherichia coli; 7.8 µg/mL (≈ 17.9 µM) against Pseudomonas aeruginosa [4]; 15.6 µg/mL (≈ 35.8 µM) with Pseudomonas aeruginosa [4] (Pseudomonas aeruginosa, read-out: MIC); 250 µg/mL (≈ 574 µM) with Enterococcus faecalis; 250 µg/mL (≈ 574 µM) with Streptococcus pneumoniae; 15.6 µg/mL (≈ 35.8 µM) in the experiment on Pseudomonas aeruginosa [5]. The MIC was 31.2 µg/mL (≈ 71.6 µM) against Proteus vulgaris; 15.6 µg/mL (≈ 35.8 µM) in the experiment with Pseudomonas aeruginosa [6]; above 125 µg/mL against Pseudomonas aeruginosa [7]; 7.8 µg/mL (≈ 17.9 µM) in the experiment with Pseudomonas aeruginosa [8]; 3.9 µg/mL (≈ 8.95 µM) in the experiment with Klebsiella pneumoniae; 15.6 µg/mL (≈ 35.8 µM) in the experiment on Serratia marcescens. The same compound displayed a minimal inhibitory concentration (MIC) in the experiment with Salmonella typhi of 15.6 µg/mL (≈ 35.8 µM).
